In the library only some 3.6% were active in any assay of this set; here they are far more common.
FGF22 binding: binders of human FGF22 protein, primary screen, FGF22 synaptogenesis inhibitor project, biophysical, thermal shift, single point; activity (Tm shift, normalised), % at 9.99 µM; Fibroblast growth factor 22 (Homo sapiens), Q9HCT0; recombinant FGF22 thermal shift, SYPRO orange fluorescence; percent of sucrose octasulfate shift, DMSO zero; 340,000 compounds, 1.5% hits; AID 651658, 2012;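 active = mean Tm shift, scaled 0 neutral to 100 positive control, at about 1.3% or above, every replicate too, limit read from the data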
Target sequence (Q9HCT0 whole entry, looked up): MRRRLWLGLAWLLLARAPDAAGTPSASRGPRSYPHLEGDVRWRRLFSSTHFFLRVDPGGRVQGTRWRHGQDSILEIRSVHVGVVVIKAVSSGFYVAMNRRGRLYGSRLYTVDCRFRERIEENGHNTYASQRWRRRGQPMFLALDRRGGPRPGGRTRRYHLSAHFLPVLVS
FID counter: compounds displacing fluorescent DNA intercalator, primary screen, artefact control for HCV NS3 helicase inhibitor project, biochemical, FID fluorescence; DNA fluorescent intercalator displacement; AID 1845, 2009; 290,000 compounds, 0.17% hits; inhibition, % at 7.9 µM; in the data active = inhibition above about 37%;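 note: 0% = vehicle and 100% = reference compound; higher means more ethidium bromide displaced from hairpin DNA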
EBNA-1 inhibitor: EBNA-1 DNA-binding inhibitors, primary screen, biochemical, fluorescence polarization. 300,000 compounds, 0.34% hits. AID 1950, 2009. inhibition, % at 14.8 µM; in the data active = inhibition above about 28%
NS3 helicase inh: inhibitors of HCV NS3 helicase, primary screen, biochemical, Cy5 molecular beacon fluorescence; AID 1800, 2009; inhibition, % at 10.9 µM; Hepatitis C virus NS3 helicase; 290,000 compounds, 0.56% hits; NS3 helicase DNA unwinding;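 active = inhibition above the mean of all tested compounds plus 3 SD, set per campaign, cut at about 35% in these data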;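 note: 0% = DMSO wells and 100% = thioflavine S control wells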
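Test system: hepatitis C virus NS3 helicase domain fragment enzyme. Also added: annealed dual-labelled DNA beacon duplex, ATP-started. Timing: 60 min unwinding reaction at 25 °C after ATP addition. Technique: Cy5 fluorescence. Measure: % inhibition of unwinding.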
ZTA DNA inh: counter-screen for EBNA-1 inhibitors: inhibitors of Epstein-Barr virus ZTA; P03206; ZTA-DNA binding, fluorescence polarization; inhibition, % at 11 µM; 320,000 compounds, 0.15% hits; in the data active = inhibition above about 33%
Target sequence (P03206 whole entry, looked up): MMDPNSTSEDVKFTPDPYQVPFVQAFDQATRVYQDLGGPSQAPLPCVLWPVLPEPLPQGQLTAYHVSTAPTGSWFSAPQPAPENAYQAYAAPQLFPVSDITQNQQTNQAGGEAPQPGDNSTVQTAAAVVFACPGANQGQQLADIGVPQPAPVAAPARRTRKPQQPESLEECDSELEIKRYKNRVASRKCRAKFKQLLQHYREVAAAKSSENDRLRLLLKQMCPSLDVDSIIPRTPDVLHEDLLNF
GRIN3A LBD mod: binders of NR3A ligand-binding domain, primary screen, biophysical, differential scanning fluorimetry, uHTS. Tm shift relative to glycine control, % at 25 µM. Glutamate receptor ionotropic, NMDA 3A (GRIN3A) ligand-binding domain. 340,000 compounds, 2.5% hits. NR3A LBD differential scanning fluorimetry, Tm shift; 0% = protein alone, 100% = glycine-bound protein;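 active = melting temperature shift of at least 10% of the positive control shift, at one fixed dose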
Active calls of the source: *; · = no result shown.

SMILES	FGF22 binding	FID counter	EBNA-1 inhibitor	NS3 helicase inh	ZTA DNA inh	GRIN3A LBD mod
Cc1cc(-c2nnc(SCC(=O)c3ccc(F)cc3)o2)no1	43.8*	-1.9	2.1	-3.0	5.5	-1.5
N#Cc1c(N)nc(SCC(=O)C23CC4CC(CC(C4)C2)C3)c(C#N)c1-c1ccc(Cl)cc1	·	0.8	0.2	-4.1	-12.2	0.5
OCC1CCN(Cc2cn(Cc3ccccc3)nc2-c2cc3ccccc3o2)CC1	43.7*	19.4	-4.2	-36.1	6.1	-0.9
CC12COC3(C(=O)Nc4ccc([N+](=O)[O-])cc4)CC1CCC32C (stereo not given)	-0.1	4.5	-4.9	-12.0	1.5	16.8*
Cc1ccc(S(=O)(=O)N(C)C[C@H]2Oc3ccc(NC(=O)CCC(F)(F)F)cc3CC(=O)N([C@@H](C)CO)C[C@@H]2C)cc1	-0.3	·	·	·	·	·
O=C(C1CCCN1S(=O)(=O)c1ccc(Cl)c(Cl)c1)N1CCOCC1 (stereo not given)	·	-12.0	-8.5	25.1	3.0	10.2*
CCCNC(=O)N1[C@H](CO)[C@H]2c3ccccc3N(C(=O)Nc3cccc(F)c3)C[C@H]21	0.1	·	·	·	·	·
COc1ccc(NC(=O)CSc2ccccc2)cn1	43.4*	0.7	0.9	-14.3	12.0	0.3
O=C(COC(=O)CNC(=O)c1ccccc1)NCCc1ccccc1	-0.3	-6.2	-10.2	-14.1	-6.2	1.6
CCOC(=O)c1cccc(NC(=O)Nc2ccc(OCC)cc2)c1	43.2*	-15.3	-8.1	2.8	2.8	20.2*
Cc1onc(-c2ccccc2)c1C(=O)OCC(=O)Nc1ccc(Cl)cc1	-0.2	·	·	·	-9.5	1.9
COc1cccc(N/C(SCc2ccccc2Cl)=C(/C#N)C(=O)NCc2cccs2)c1	-0.1	-5.5	-7.8	-5.0	2.0	12.6*
Cc1ccc(S(=O)(=O)/N=C2/NC(=O)/C(=C/c3ccc(Br)o3)S2)cc1	·	-10.6	7.2	25.7	-4.4	-12.7
COc1ccc(C2C(C(C)=O)=C(O)C(=O)N2c2nccs2)c(OC)c1 (stereo not given)	45.5*	-9.2	2.0	3.6	4.0	0.2
Cc1cccc(C2=NN(c3ccc(Br)cc3)[C@@H](C(=O)N3CCOC3=O)[C@@H]2C)c1	-0.2	·	·	·	·	11.9*
COc1ccc(OC)c(NC(=O)CSc2nnc(C3CCCCC3)n2N)c1	-0.3	·	7.6	·	-6.9	14.1*
O=C(COc1ncnc2c(Cl)cc(Cl)cc12)Nc1cc([N+](=O)[O-])ccc1Cl	·	0.5	-1.8	4.6	-2.0	14.1*
Cc1cc(NC(=O)c2oc3ccccc3c2C)ccc1-n1cnnn1	·	-5.6	-11.8	-2.4	-4.2	23.3*
CCOC(=O)c1sc(NC(=O)C2CCC2)cc1C	43.3*	-6.4	-3.1	-8.5	-17.7	-2.2
Cc1cc(NC(=O)c2ccc(N3C(=O)C4C5C=CC(C5)C4C3=O)cc2)no1 (stereo not given)	44.3*	-4.7	-1.2	7.8	-13.6	0.1
CC1CN(C)C(C)C/C1=N/Oc1ccccc1[N+](=O)[O-] (stereo not given)	43.6*	5.6	-5.2	-1.7	-4.3	1.6
NC(=O)C1CCN(C(=O)c2ccc3c(=O)n(Cc4ccco4)c(SCC(=O)c4ccccc4)nc3c2)CC1	43.7*	-16.2	-2.6	-6.8	10.8	-1.2
OC(C#CCN1CCCC1)(c1ccccc1)c1cccnc1 (stereo not given)	0.1	5.2	-4.8	-5.0	-11.0	-0.6
O=C(c1cc(=O)c2ccccc2o1)N1CCN(c2ccccc2F)CC1	0.1	-21.6	-6.3	2.7	-9.8	-0.6
CCCNC(=S)N1CCN(c2nc(C)nc3sc4c(c23)CCCC4)CC1	43.0*	-33.8	-15.9	3.1	-6.4	-3.0
SMILES	FGF22 binding	FID counter	EBNA-1 inhibitor	NS3 helicase inh	ZTA DNA inh	GRIN3A LBD mod
Cc1cc(NS(=O)(=O)c2ccc(NC(=O)c3c(F)c(F)c(F)c(F)c3F)cc2)nc(C)n1	-0.2	-10.5	-7.1	4.9	-4.7	0.8
Cn1cccc1/C=C1/SC(=O)N(CC(=O)N2CCCC2)C1=O	43.4*	-0.1	1.6	8.6	-5.3	0.8
CCC1(c2ccc(F)cc2)NC(=O)N(CC(=O)Nc2ccc(-c3nc4ccc(C)cc4s3)cc2)C1=O (stereo not given)	·	-3.4	2.5	-3.9	7.4	10.7*
CNC[C@@H]1Oc2ccc(NS(=O)(=O)c3ccc(F)cc3)cc2CC(=O)N([C@@H](C)CO)C[C@@H]1C	0.1	·	·	·	·	·
COCC#Cc1ccc2c(c1)O[C@@H](CN(C)CC1CCOCC1)[C@@H](C)CN([C@@H](C)CO)S2(=O)=O	0.0	·	·	·	·	·
O=C(N/N=C/c1ccccn1)c1cc(-c2ccc(Br)s2)[nH]n1	0.1	-27.7	0.7	10.3	6.2	8.6
O=C(Cn1cnc([N+](=O)[O-])c1)Nc1cc(Oc2ccc(Cl)cc2Cl)cc([N+](=O)[O-])c1	·	35.6	-2.8	6.0	-18.5	12.4*
O=C(Nc1nnc(-c2ccco2)o1)c1ccc(S(=O)(=O)N2CCCC2)cc1	43.1*	-23.3	-1.3	-3.8	-1.4	-3.0
C/C=C/c1cnc2c(c1)C(=O)N([C@H](C)CO)C[C@H](C)[C@H](CN(C)C(=O)Nc1ccc(C(F)(F)F)cc1)O2	-0.2	·	·	·	·	·
Cc1noc(C)c1S(=O)(=O)Nc1ccc2c(c1)C(=O)N([C@@H](C)CO)C[C@@H](C)[C@@H](CN(C)C(=O)NC1CCCCC1)O2	0.9	·	·	·	·	·
COc1ccc(CN(C)C[C@@H]2Oc3c(NC(=O)C4CC4)cccc3C(=O)N([C@H](C)CO)C[C@H]2C)cc1	-0.1	·	·	·	·	·
Clc1nc(Nc2ccc(N3CCOCC3)cc2)c2ccccc2n1	43.4*	2.8	-9.8	2.9	0.7	0.8
C[C@@H]1CN([C@@H](C)CO)C(=O)c2cccc(NC(=O)C3CCCCC3)c2O[C@@H]1CN(C)C	-0.1	·	·	·	·	·
C[C@@H]1CN([C@@H](C)CO)C(=O)c2cc(NS(=O)(=O)c3ccc(F)cc3)ccc2O[C@@H](C)CCCCO[C@H]1CN(C)Cc1ccc(C(=O)O)cc1	0.1	·	·	·	·	·
Cc1ccc2nc(NC(=O)CCNS(=O)(=O)c3ccc(Br)s3)sc2c1	0.9	0.6	4.1	-25.8	11.1	11.1*
C[C@H]1CN([C@@H](C)CO)C(=O)Cc2cc(NC(=O)Nc3ccc(C(F)(F)F)cc3)ccc2O[C@H]1CN(C)S(=O)(=O)c1cn(C)cn1	-0.6	·	·	·	·	·
O=C(COC(=O)c1ccc(Br)o1)NCc1ccc(F)cc1	27.2*	·	·	·	3.9	0.1
COc1ccc(-c2nc(CN3CCN(c4ncnc5ccccc45)CC3)c(C)o2)c(OC)c1	43.8*	-22.3	10.5	-12.3	7.2	-1.2
CN1c2ccc(Br)cc2[C@@H]2[C@@H](CCN2S(=O)(=O)c2cccc(F)c2)[C@H]1CO	0.0	·	·	·	·	·
C=CCn1cc(CN2CCC(C(=O)Nc3cccc(-c4cccc(Cl)c4)c3)CC2)c(C)n1	-0.3	40.8*	-18.3	-72.4	-11.7	-1.6
Cc1nonc1NC(=O)CSc1nc(C23CC4CC(CC(C4)C2)C3)nc2ccccc12	0.1	-1.5	-3.2	2.1	7.5	17.5*
O=C(C[C@H]1CC[C@H]2[C@@H](COC[C@@H](O)CN2S(=O)(=O)c2ccccc2F)O1)NCc1ccccc1Cl	0.0	·	·	·	·	·
CSc1ccc(NC(=O)Nc2ccccc2C(N)=O)cc1	0.1	0.9	5.0	-7.7	10.0	10.4*
CC(=O)c1cccc(NC(=O)CCS(=O)(=O)c2cc3c(cc2C)NC(=O)CO3)c1	0.1	-0.5	-7.8	23.9	-5.0	52.7*
